# Screens: PubChem BioAssay, Broad Institute
# Rtt109 HAT inh: C. albicans Rtt109 histone acetyltransferase inhibition | Q5AAJ8 | purified Rtt109/Vps75, ThioGlo CoA-SH fluorescence, 4 h | inhibition, % at 34.9 µM | 330,000 tested, 0.16% active | AID 540336;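 active = inhibition of at least 50% in every replicate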
# Target sequence (Q5AAJ8 whole entry, looked up): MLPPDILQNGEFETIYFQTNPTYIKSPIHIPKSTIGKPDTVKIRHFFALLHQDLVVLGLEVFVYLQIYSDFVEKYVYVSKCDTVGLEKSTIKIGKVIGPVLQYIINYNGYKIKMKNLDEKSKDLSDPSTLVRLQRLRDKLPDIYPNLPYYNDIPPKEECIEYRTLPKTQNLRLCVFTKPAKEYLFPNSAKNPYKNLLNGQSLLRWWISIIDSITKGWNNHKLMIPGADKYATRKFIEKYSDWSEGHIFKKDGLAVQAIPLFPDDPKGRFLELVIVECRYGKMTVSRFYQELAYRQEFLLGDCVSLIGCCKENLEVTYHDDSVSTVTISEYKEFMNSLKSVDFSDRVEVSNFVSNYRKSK
# ERAP1 inh: inhibitors of human ERAP1 aminopeptidase; Q9NZ08; recombinant ERAP1, Leu-AMC fluorescence, 60 min; inhibition, % at 10.7 µM; 340,000 tested, 0.15% active; AID 652197;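 active = mean replicate inhibition of at least 30%, or all replicates individually reaching that 30% level; inactive = mean below 30% and not every replicate reaching it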;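 also: 0% = neutral control wells and 100% = L-leucinethiol positive control wells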
# C2C12 statin: suppressors of simvastatin-induced myotoxicity in C2C12 myotubes; ATP luminescence, 48 h; scaled: DMSO 0, geranylgeraniol control 100; AID 602340; rescue of ATP level, % at 7.49 µM; 330,000 tested, 0.78% active;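 active = mean ATP rescue above about 67%, or every replicate alone reaching that limit, limit read from the data, passing the limit was not always enough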;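 also: myotubes were challenged with 10 µM simvastatin during compound exposure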
# S100A4 MyoIIA: S100A4-myosin IIA interaction inhibition; AID 652163; S100A4/TAMRA-MyoIIA peptide fluorescence polarization; 360,000 tested, 0.14% active; P26447; inhibition, % at 10.7 µM;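 active = mean inhibition of at least 70% across replicates, with every replicate also reaching that level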
# Target sequence (P26447 whole entry, looked up): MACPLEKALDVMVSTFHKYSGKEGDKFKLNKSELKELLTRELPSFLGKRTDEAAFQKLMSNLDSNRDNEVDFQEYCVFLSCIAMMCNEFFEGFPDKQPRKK
#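 System – human S100A4 monomer protein, biochemical binding assay · Buffer or medium – Calcium-containing HEPES buffer, pH 7.2 · Timing – 5 min between mix addition and reading · Also added – TAMRA-labelled myosin IIA heavy-chain peptide probe, 5 nM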
# PGC1a acetyl inh: modulators of PGC1a acetylation; U2OS PGC1a acetylation, AlphaScreen anti-acetyl-lysine; with virally co-expressed GCN5 acetyltransferase; inhibition, % at 15.6 µM; 350,000 tested, 0.17% active; AID 651687;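 active = every replicate shows inhibition of at least 40%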;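 also: 0% = neutral control wells and 100% = positive control wells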
# The depositor's hits bear a star; ? = inconclusive; . = no result given; ! = not active in a repeat. Compounds with a hit are over-represented: about 0.98% of the library has one in this group of screens.
SMILES,Rtt109 HAT inh,ERAP1 inh,C2C12 statin,S100A4 MyoIIA,PGC1a acetyl inh
CCOC(=O)c1cnc(SC)nc1Oc1cccc(NS(=O)(=O)c2ccc(C)cc2)c1,0,.,90*,.,7
C[C@H](CO)N1C[C@H](C)[C@H](CN(C)S(=O)(=O)c2ccc(C#N)cc2)Oc2ncc(C#Cc3cccc(F)c3)cc2C1=O,.,3,22,11,2
O=C(CCc1ccccc1)Nc1ccc(N2CCOCC2)cc1,6,.,-4,.,4
COc1ccc(CN(C)C[C@H]2Oc3ccc(NS(=O)(=O)c4cn(C)cn4)cc3CC(=O)N([C@@H](C)CO)C[C@H]2C)cc1,.,.,5,.,0
CCOC(=O)N1CCN(C2CC(=O)N(c3ccc(Oc4ccccc4)cc3)C2=O)CC1 (stereo not drawn),0,.,126*,.,-2
COCC(=O)N(C)C[C@@H]1Oc2cc(C#CC(C)(C)O)ccc2S(=O)(=O)N([C@H](C)CO)C[C@@H]1C,.,0,-2,2,-4
CCc1ccc(CN2CC(C(=O)O)CC2=O)cc1 (stereo not drawn),4,-2,10,-5,3
O=S(=O)(N[C@@H]1CC[C@@H](CCNS(=O)(=O)c2ccccc2Cl)O[C@H]1CO)c1ccccc1,.,1,-1,-16,62*
CCc1c(C)sc(NC(=O)c2ccco2)c1C(=O)N1CCCCC1,7,.,116*,.,8
CC(=O)N(C)C[C@H]1Oc2ncc(/C=C/c3ccccc3)cc2C(=O)N([C@H](C)CO)C[C@@H]1C,.,1,1,4,-4
COc1ccccc1-n1nnnc1SCC(=O)Nc1ccccn1,1,.,72*,.,4
CSc1nc(NC(C)=O)nc(C)c1Cl,1,.,147*,.,7
CCOc1ccc(-c2nc(CSCC(=O)NCc3ccco3)c(C)o2)cc1,2,.,111*,.,-4
COCCNC(=O)CCc1c(C)nc2c(c(C)nn2-c2ccc(C)c(C)c2)c1C,-7,0,-8,-7,78*
CCOc1cccc(C=NNc2ccc(S(=O)(=O)Nc3ccccc3C(=O)O)cc2[N+](=O)[O-])c1O,-3,-33,109*,4,16
CCc1nnc(N/N=C/c2cccs2)n1N,2,.,4,.,6
C[C@H](CO)N1C[C@H](C)[C@@H](CN(C)S(=O)(=O)c2ccc(Cl)cc2)Oc2c(NC(=O)CCCCCC(=O)Nc3ccccc3N)cccc2C1=O,.,-5,-57,-6,4
Cc1cc(O)c(C(C[N+](=O)[O-])c2ccc(Cl)cc2Cl)c(=O)o1 (stereo not drawn),56*,2,-24,-5,6
CC1(Cc2ccccc2OC(F)(F)F)C(=O)Nc2ccc(S(=O)(=O)NC3CCCCC3)cc21 (stereo not drawn),.,1,132*,5,-25
O=C(CCN1CCCCC1)NCC[C@H]1CC[C@H](NC(=O)Nc2ccc(F)cc2)[C@@H](CO)O1,.,0,1,2,12
Cc1cc(Cl)c(S(=O)(=O)N2CC(C)OC(C)C2)cc1OCC(N)=O (stereo not drawn),-3,.,135*,.,-17
OC[C@@H]1[C@H](c2ccc(/C=C/c3ccccc3)cc2)[C@@H]2CN(Cc3ccncc3)CCCCN12,.,2,20,?,-2
C[C@H](NC(=O)[C@H]1[C@H](CO)[C@H]2Cn3c(ccc(-c4cccnc4)c3=O)[C@@H]1N2C)c1ccccc1,.,-1,-4,4,.
O=S(=O)(c1ccc2[nH]ccc2c1)N1CCCCCC1,11,0,13,-2,68*
COCCc1nnc(NC(=O)Cc2ccccc2)s1,2,.,89*,.,3
SMILES,Rtt109 HAT inh,ERAP1 inh,C2C12 statin,S100A4 MyoIIA,PGC1a acetyl inh
CO[C@H]1CN(C)C(=O)c2cc(NC(C)=O)ccc2OC[C@H](C)N(Cc2ccccn2)C[C@H]1C,.,0,-6,141*,-13
CCCNC(=O)[C@H]1[C@H](CO)[C@H]2Cn3c(cccc3=O)[C@@H]1N2CCC(F)(F)F,.,0,-21,0,.
C[C@H](CO)N1C[C@H](C)[C@@H](CN(C)C(=O)C2CC2)Oc2cc(-c3cccnc3)ccc2S1(=O)=O,.,.,-51,.,8
Cc1ccc(S(=O)(=O)Nc2ccc3c(c2)CC(=O)N([C@H](C)CO)C[C@H](C)[C@H](CN(C)Cc2ccc(Cl)c(Cl)c2)O3)cc1,.,-1,5,3,0
Cc1cccc(C)c1NC(=O)CSc1nnc(NC(=O)c2ccccc2C(=O)O)s1,-8,45*,-4,1,7
COCC(=O)N(C)C[C@@H]1Oc2cc(-c3ccc(F)cc3)ccc2S(=O)(=O)N([C@@H](C)CO)C[C@H]1C,.,0,-14,22,3
COCC(=O)N(C)C[C@@H]1Oc2cc(C#CCN(C)C)ccc2S(=O)(=O)N([C@H](C)CO)C[C@@H]1C,.,-6,11,11,1
C[C@@H]1CN([C@@H](C)CO)C(=O)c2cc(NC(=O)C3CCCCC3)ccc2O[C@H]1CN(C)C(=O)Nc1cccc2ccccc12,.,0,10,8,-5
O=C(Nc1ccccc1)N1CCN(c2ccccn2)CC1,1,.,1,.,-8
COCC(=O)Nc1ccc2c(c1)OC[C@@H](C)N(Cc1ccncc1)C[C@@H](C)[C@@H](OC)CN(C)C2=O,.,-1,-10,-1,0
CC(=O)N1[C@H](C(=O)NCc2ccccc2Cl)[C@@H](CO)[C@@H]2Cn3c(ccc(-c4cncnc4)c3=O)[C@@H]21,.,10,22,17,.
O=C1C[C@@H]2c3c(cccc3CN1Cc1ccccc1Cl)C[C@@H](O)[C@H]2O,-4,-3,20,-4,16
CC(=O)Nc1ccc(NC(=O)C(C)OC(=O)CCCN=C2NS(=O)(=O)c3ccccc32)cc1 (stereo not drawn),34,0,8,136*,2
O=C(N[C@@H]1CC[C@@H](CC(=O)N2CCCCC2)O[C@@H]1CO)c1ccccn1,.,0,-4,8,-2
Cc1nn(C)cc1CNC(=O)Nc1cccc(Cl)c1,7,.,113*,.,1
C[C@@H]1CCCCO[C@H](CN(C)S(=O)(=O)c2ccc(F)cc2)[C@H](C)CN([C@@H](C)CO)C(=O)c2cc(NS(C)(=O)=O)ccc2O1,.,-8,81*,-4,3
Cc1nnc2n(-c3ccccc3)c(=O)c3c4c(sc3n12)COC(C)(C)C4,-6,.,105*,.,-4
CCOC(=O)N1CCN(S(=O)(=O)c2ccc3[nH]cc(C(=O)O)c(=O)c3c2)CC1,4,.,97*,.,4
C/C(NCc1cccnc1)=C(\C#N)C(=O)NCc1ccccc1,-21,.,104*,.,5
COc1cccc(/C=N\NC(=O)c2cc(OCC(F)(F)F)ccc2OCC(F)(F)F)c1,-1,.,124*,.,0
